Experimental data taken from ChEMBL document CHEMBL5303300, “EUbOPEN Chemogenomics Library - Multiplex” (2023).
“And” between values parts separate entries of the source, which are not always exact repeats. Equal entries are not always repeated.

Key:
[1] = test system: HEK-293T; assay: Multiplex assay against HEK293T; format: toxicity, cell-based; settings: human, number of replicates 2
Summary of the method: (§1)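 Live cells were stained at seeding with Hoechst33342, BioTracker Green Microtubule Cytoskeleton Dye, MitoTracker Red and Annexin V Alexa Fluor 680. Following compound addition, they were imaged on a CQ1 microscope at 37°C and 5% CO2 and gated by CellPathfinder machine learning into Hoechst high-intensity objects or normal cells, with normal cells split into healthy, pyknosed or fragmented nuclei and pyknosed cells into mitotic or apoptotic. Tubulin, mitochondrial-mass and membrane-permeability phenotypes are per cents of healthy-nucleus cells.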

[2] = test system: Fibroblast; assay: Multiplex assay against human fibroblast; format: toxicity, cell-based; settings: number of replicates 2; summary of the method: as §1
[3] = 12 h, 1 µM, compound concentration 1 uM
[4] = 12 h, 10 µM, compound concentration 10 uM
[5] = 24 h, 1 µM, compound concentration 1 uM
[6] = 24 h, 10 µM, compound concentration 10 uM
[7] = 48 h, 1 µM, compound concentration 1 uM
[8] = 48 h, 10 µM, compound concentration 10 uM

For COc1ccc2cc(S(=O)(=O)N[C@H](CC(=O)N[C@H](Cc3ccc(CN4[C@H](C)CCC[C@@H]4C)cc3)C(=O)N(C)C(C)C)c3ccc4c(c3)OCO4)ccc2c1.Cl, the “Population Apoptotic (%)” value [1, 3] was 40% and 62%, the “Population Fragmented Nuclei (%)” value [1, 3] was 2% and 1% and the “Population Healthy Nuclei (%)” value [1, 3] was 85% and 84%. The “Population Hoechst High Intensity Objects (%)” value [1, 3] was 5% and 6%, the “Population Membrane Permeable-Phenotype (%)” value [1, 3] was 5% and the “Population Mitochondria Different-Phenotype (%)” value [1, 3] was 29% and 26%. The “Population Mitotic Cells (%)” value [1, 3] was 59% and 37%, the “Population Normal (%)” value [1, 3] was 94% and 93% and the “Population Pyknosed Nuclei (%)” value [1, 3] was 11% and 13%. For the same compound, the “Population Tubulin-Different-Phenotype (%)” value [1, 3] was 86% and 85%, the “Total Cell Count” value [1, 3] was 531 and 472 and the “Population Apoptotic (%)” value [1, 4] was 76% and 70%. For the same compound, the “Population Fragmented Nuclei (%)” value [1, 4] was 1% and 3%, the “Population Healthy Nuclei (%)” value [1, 4] was 82% and 83% and the “Population Hoechst High Intensity Objects (%)” value [1, 4] was 10% and 9%. For the same compound, the “Population Membrane Permeable-Phenotype (%)” value [1, 4] was 1% and 4%, the “Population Mitochondria Different-Phenotype (%)” value [1, 4] was 82% and 70% and the “Population Mitotic Cells (%)” value [1, 4] was 23% and 29%. The “Population Normal (%)” value [1, 4] was 89% and 90%, the “Population Pyknosed Nuclei (%)” value [1, 4] was 15% and 12% and the “Population Tubulin-Different-Phenotype (%)” value [1, 4] was 85% and 82%. For the same compound, the “Total Cell Count” value [1, 4] was 395 and 352, the “Population Apoptotic (%)” value [1, 5] was 52% and 56% and the “Population Fragmented Nuclei (%)” value [1, 5] was 5%. The “Population Healthy Nuclei (%)” value [1, 5] was 86% and 83%, the “Population Hoechst High Intensity Objects (%)” value [1, 5] was 6% and 9% and the “Population Membrane Permeable-Phenotype (%)” value [1, 5] was 4%. The “Population Mitochondria Different-Phenotype (%)” value [1, 5] was 19% and 22%, the “Population Mitotic Cells (%)” value [1, 5] was 47% and 43% and the “Population Normal (%)” value [1, 5] was 93% and 90%. The “Population Pyknosed Nuclei (%)” value [1, 5] was 7% and 10%, the “Population Tubulin-Different-Phenotype (%)” value [1, 5] was 74% and 73% and the “Total Cell Count” value [1, 5] was 766 and 588. For the same compound, the “Population Apoptotic (%)” value [1, 6] was 80% and 69%, the “Population Fragmented Nuclei (%)” value [1, 6] was 2% and 5% and the “Population Healthy Nuclei (%)” value [1, 6] was 76% and 75%. The “Population Hoechst High Intensity Objects (%)” value [1, 6] was 10% and 15%, the “Population Membrane Permeable-Phenotype (%)” value [1, 6] was 1% and 2% and the “Population Mitochondria Different-Phenotype (%)” value [1, 6] was 88% and 86%. The “Population Mitotic Cells (%)” value [1, 6] was 19% and 30%, the “Population Normal (%)” value [1, 6] was 89% and 84% and the “Population Pyknosed Nuclei (%)” value [1, 6] was 20% and 19%. For the same compound, the “Population Tubulin-Different-Phenotype (%)” value [1, 6] was 78% and 75%, the “Total Cell Count” value [1, 6] was 417 and 393 and the “Population Apoptotic (%)” value [1, 7] was 18% and 44%. For the same compound, the “Population Fragmented Nuclei (%)” value [1, 7] was 10% and 8%, the “Population Healthy Nuclei (%)” value [1, 7] was 84% and 85% and the “Population Hoechst High Intensity Objects (%)” value [1, 7] was 8% and 9%. The “Population Membrane Permeable-Phenotype (%)” value [1, 7] was 6% and 3%, the “Population Mitochondria Different-Phenotype (%)” value [1, 7] was 5% and 4% and the “Population Mitotic Cells (%)” value [1, 7] was 81% and 55%. For the same compound, the “Population Normal (%)” value [1, 7] was 91% and 90%, the “Population Pyknosed Nuclei (%)” value [1, 7] was 4% and 6% and the “Population Tubulin-Different-Phenotype (%)” value [1, 7] was 44% and 41%. The “Total Cell Count” value [1, 7] was 1592 and 1105, the “Population Apoptotic (%)” value [1, 8] was 88% and 78% and the “Population Fragmented Nuclei (%)” value [1, 8] was 6% and 9%. For the same compound, the “Population Healthy Nuclei (%)” value [1, 8] was 81% and 80%, the “Population Hoechst High Intensity Objects (%)” value [1, 8] was 14% and 17% and the “Population Membrane Permeable-Phenotype (%)” value [1, 8] was 2% and 3%. The “Population Mitochondria Different-Phenotype (%)” value [1, 8] was 78% and 79%, the “Population Mitotic Cells (%)” value [1, 8] was 12% and 21% and the “Population Normal (%)” value [1, 8] was 85% and 82%. For the same compound, the “Population Pyknosed Nuclei (%)” value [1, 8] was 11% and 10%, the “Population Tubulin-Different-Phenotype (%)” value [1, 8] was 84% and 87% and the “Total Cell Count” value [1, 8] was 498 and 427. The “Population Apoptotic (%)” value [2, 3] was 31% and 54%, the “Population Fragmented Nuclei (%)” value [2, 3] was 17% and 21% and the “Population Healthy Nuclei (%)” value [2, 3] was 61% and 62%. The “Population Hoechst High Intensity Objects (%)” value [2, 3] was 0%, the “Population Membrane Permeable-Phenotype (%)” value [2, 3] was 6% and 11% and the “Population Mitochondria Different-Phenotype (%)” value [2, 3] was 2% and 1%. The “Population Mitotic Cells (%)” value [2, 3] was 68% and 45%, the “Population Normal (%)” value [2, 3] was 100% and the “Population Pyknosed Nuclei (%)” value [2, 3] was 20% and 16%. For the same compound, the “Population Tubulin-Different-Phenotype (%)” value [2, 3] was 66% and 52%, the “Total Cell Count” value [2, 3] was 155 and 275 and the “Population Apoptotic (%)” value [2, 4] was 57% and 44%. For the same compound, the “Population Fragmented Nuclei (%)” value [2, 4] was 26% and 14%, the “Population Healthy Nuclei (%)” value [2, 4] was 52% and 66% and the “Population Hoechst High Intensity Objects (%)” value [2, 4] was 0%. The “Population Membrane Permeable-Phenotype (%)” value [2, 4] was 20% and 17%, the “Population Mitochondria Different-Phenotype (%)” value [2, 4] was 21% and 16% and the “Population Mitotic Cells (%)” value [2, 4] was 42% and 55%. The “Population Normal (%)” value [2, 4] was 99%, the “Population Pyknosed Nuclei (%)” value [2, 4] was 20% and 19% and the “Population Tubulin-Different-Phenotype (%)” value [2, 4] was 97% and 84%. For the same compound, the “Total Cell Count” value [2, 4] was 160 and 258, the “Population Apoptotic (%)” value [2, 5] was 43% and 66% and the “Population Fragmented Nuclei (%)” value [2, 5] was 25% and 28%. For the same compound, the “Population Healthy Nuclei (%)” value [2, 5] was 61% and 59%, the “Population Hoechst High Intensity Objects (%)” value [2, 5] was 0% and the “Population Membrane Permeable-Phenotype (%)” value [2, 5] was 0% and 5%. For the same compound, the “Population Mitochondria Different-Phenotype (%)” value [2, 5] was 12% and 10%.
